Test results published in ChEMBL document CHEMBL1145790, “Optimization of a tertiary alcohol series of phosphodiesterase-4 (PDE4) inhibitors: structure-activity relationship related to PDE4 inhibition and human ether-a-go-go related gene potassium channel binding affinity” (J Med Chem, 2003).

Columns and labels:
[1] = system: Canis familiaris; experiment: Range of plasma concentration measured between 2 and 30 min in dogs after intravenous bolus dosing at 10 mg/kg; format: functional, organism-based; parameters: dose 10 mg/kg; settings: Canis lupus familiaris
Method in brief: (§1)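 Anesthetized mongrel dogs, iv bolus (2–5 min) in 60–80% PEG-200; plasma drug levels measured by HPLC between 2 and 30 min after dosing, reported as range (±0.2 µM); data from n ≥ 2 dogs.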

[2] = system: Canis familiaris; experiment: Change in QTc were measured at 15 and 30 min after dosing of bolus at 10 mg/kg in dogs; format: functional, Canis lupus familiaris
Method in brief: (§2)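 Chloralose-anesthetized mongrel dogs (n = 2 or 3) given iv bolus over 2–5 min as solution in 60–80% PEG-200. QTc recorded at 15 and 30 min postdose as percent change from baseline per dog; values averaged, ΔQTc taken as maximal mean percent change (range given).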

[3] = In vitro inhibition of […] induced TNF-alpha production in human whole blood (HWB); format: functional, tissue-based
[4] = In vitro inhibitory activity was determined against human whole blood; format: functional
[5] = target: Voltage-gated inwardly rectifying potassium channel KCNH2 (Homo sapiens, UniProt Q12809)
Chain of Voltage-gated inwardly rectifying potassium channel KCNH2 (Q12809 whole entry, the tested form may be a part, canonical isoform): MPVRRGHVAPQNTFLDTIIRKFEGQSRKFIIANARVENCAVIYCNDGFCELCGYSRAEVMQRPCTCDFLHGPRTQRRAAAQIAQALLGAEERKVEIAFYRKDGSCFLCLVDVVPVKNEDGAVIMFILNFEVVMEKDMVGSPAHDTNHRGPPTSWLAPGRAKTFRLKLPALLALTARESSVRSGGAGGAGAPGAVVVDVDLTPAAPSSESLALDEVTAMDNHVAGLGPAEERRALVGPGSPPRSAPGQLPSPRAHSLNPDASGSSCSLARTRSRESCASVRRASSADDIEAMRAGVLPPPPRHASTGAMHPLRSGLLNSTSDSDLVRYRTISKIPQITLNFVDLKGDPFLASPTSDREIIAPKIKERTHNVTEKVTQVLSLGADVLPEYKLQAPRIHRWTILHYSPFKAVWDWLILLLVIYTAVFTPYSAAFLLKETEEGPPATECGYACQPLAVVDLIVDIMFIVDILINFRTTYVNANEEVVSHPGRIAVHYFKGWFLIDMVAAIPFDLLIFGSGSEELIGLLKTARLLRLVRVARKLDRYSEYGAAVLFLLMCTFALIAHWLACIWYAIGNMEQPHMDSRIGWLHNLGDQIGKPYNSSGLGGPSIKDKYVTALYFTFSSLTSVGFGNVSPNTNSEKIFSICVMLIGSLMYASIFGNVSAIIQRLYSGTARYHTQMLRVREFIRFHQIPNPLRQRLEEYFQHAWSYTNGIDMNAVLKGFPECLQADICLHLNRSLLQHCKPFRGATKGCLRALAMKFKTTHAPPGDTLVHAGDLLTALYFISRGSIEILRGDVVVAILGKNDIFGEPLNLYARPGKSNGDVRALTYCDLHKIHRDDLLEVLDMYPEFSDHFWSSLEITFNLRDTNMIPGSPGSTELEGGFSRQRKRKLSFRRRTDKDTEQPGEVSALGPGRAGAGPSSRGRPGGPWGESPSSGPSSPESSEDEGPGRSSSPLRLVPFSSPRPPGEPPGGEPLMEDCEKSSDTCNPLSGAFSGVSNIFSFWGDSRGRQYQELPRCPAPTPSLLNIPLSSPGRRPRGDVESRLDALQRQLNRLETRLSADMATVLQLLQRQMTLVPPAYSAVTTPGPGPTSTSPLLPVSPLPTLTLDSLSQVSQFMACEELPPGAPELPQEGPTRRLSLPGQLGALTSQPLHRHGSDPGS

[6] = target: 3',5'-cyclic-AMP phosphodiesterase 4A (Homo sapiens, UniProt P27815); experiment: In vitro inhibitory activity was determined against human Phosphodiesterase 4 isoform using a construct representing the common region of spliced variants expressed as a GST-fusion protein in Sf 9 cells; format: cell-based
Chain of 3',5'-cyclic-AMP phosphodiesterase 4A (P27815 whole entry, looked up, stated change not applied, the tested form may be a part, canonical isoform): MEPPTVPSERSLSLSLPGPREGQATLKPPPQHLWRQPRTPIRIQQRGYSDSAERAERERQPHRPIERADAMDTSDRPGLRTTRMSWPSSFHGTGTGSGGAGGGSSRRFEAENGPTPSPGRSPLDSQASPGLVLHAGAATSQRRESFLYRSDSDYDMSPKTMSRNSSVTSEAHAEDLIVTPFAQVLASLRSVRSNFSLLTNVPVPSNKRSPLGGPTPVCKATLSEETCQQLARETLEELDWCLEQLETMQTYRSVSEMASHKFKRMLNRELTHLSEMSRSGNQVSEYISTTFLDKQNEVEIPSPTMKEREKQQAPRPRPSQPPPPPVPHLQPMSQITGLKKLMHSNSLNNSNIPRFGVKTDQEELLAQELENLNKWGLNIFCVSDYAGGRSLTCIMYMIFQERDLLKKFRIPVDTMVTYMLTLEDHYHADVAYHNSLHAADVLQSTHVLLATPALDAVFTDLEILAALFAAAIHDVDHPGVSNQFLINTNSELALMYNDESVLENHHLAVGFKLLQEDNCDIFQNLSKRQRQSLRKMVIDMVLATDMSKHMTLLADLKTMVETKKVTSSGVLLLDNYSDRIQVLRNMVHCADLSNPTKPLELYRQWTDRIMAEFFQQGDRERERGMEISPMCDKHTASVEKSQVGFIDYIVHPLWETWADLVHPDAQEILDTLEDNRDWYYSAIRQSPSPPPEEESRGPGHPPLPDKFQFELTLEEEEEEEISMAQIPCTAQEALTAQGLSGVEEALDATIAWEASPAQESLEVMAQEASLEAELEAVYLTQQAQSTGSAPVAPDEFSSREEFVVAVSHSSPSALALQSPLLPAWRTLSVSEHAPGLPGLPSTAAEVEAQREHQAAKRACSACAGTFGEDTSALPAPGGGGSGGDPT
Method in brief: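 Human PDE4A, common-region construct of spliced variants expressed as GST-fusion in Sf9 cells; values mean ± SEM with n reported.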

[7] = Ratio of lowest plasma concentration to measured over 30 min interval to 50% inhibition of LPS-induced TNF alpha production in human whole blood; format: functional
[8] = system: Canis familiaris; experiment: Range of plasma concentration measured between 2 and 30 min in dogs after intravenous bolus dosing at 3 mg/kg; format: functional, organism-based; parameters: dose 3 mg/kg; settings: Canis lupus familiaris; method in brief: as §1
[9] = system: Canis familiaris; experiment: Change in QTc were measured at 15 and 30 min after dosing of bolus at 3 mg/kg in dogs; format: functional, Canis lupus familiaris; method in brief: as §2

IC50 ([3]; Homo sapiens, Blood) [nM] | IC50 [6] [nM] | IC50 [3] [nM] | Compound | Ki [5] [nM] | other results
90 | 0.5 |  | [O-][n+]1cccc(C[C@@H](c2ccc(OC(F)F)c(OC3CC3)c2)c2cnc(C(O)(C(F)(F)F)C(F)(F)F)s2)c1 | 61400 | Plasma concentration [1]: 25 µM; Change [2]: 3%; IC50 [4]: 90 nM; Ratio plasma concentration/IC50 [7]: 211
90 | 0.5 |  | CC(C)(O)c1ncc(C(Cc2cc[n+]([O-])cc2)c2ccc(OC(F)F)c(OC3CCC3)c2)s1 (stereo unspecified) | 58400 | Plasma concentration [1]: 10 µM; Change [2]: 2.9%; IC50 [4]: 100 nM; Ratio plasma concentration/IC50 [7]: 40
2640 | 48 |  | [O-][n+]1cccc(C[C@H](c2ccc(OC(F)F)c(OC3CC3)c2)c2cnc(C(O)(C(F)(F)F)C(F)(F)F)s2)c1 | 39000 | 
160 | 2.1 |  | CC(O)(c1ccccc1)c1ccc(C(Cc2cc[n+]([O-])cc2)c2ccc(OC(F)F)c(OC(F)F)c2)cn1 (stereo unspecified) | 1180 | IC50 [4]: 160 nM; Ratio plasma concentration/IC50 [7]: 12.5; Plasma concentration [8]: 5 µM; Change [9]: 8.9%
120 | 1 |  | CC(C)(O)c1ccc(C(Cc2cc[n+]([O-])cc2)c2ccc(OC(F)F)c(OC3CCC3)c2)cn1 (stereo unspecified) | 25000 | 
260 | 1.6 |  | CC(C)(O)c1ccc(C(Cc2cc[n+]([O-])cc2)c2ccc(OC(F)F)c(OC3CCC3)c2)cc1 (racemic) | 22400 | 
20 | 0.8 |  | [O-][n+]1ccc(CC(c2ccc(OC(F)F)c(OC3CCC3)c2)c2cnc(C(O)(C(F)(F)F)C(F)(F)F)s2)cc1 (racemic) | 38100 | 
20 | 0.4 |  | [O-][n+]1ccc(CC(c2ccc(OC(F)F)c(OC3CC3)c2)c2cnc(C(O)(C(F)(F)F)C(F)(F)F)s2)cc1 (racemic) |  | 
 | 2.1 | 200 | CC(C)(O)c1ccc(C(Cc2ccc[n+]([O-])c2)c2ccc(OC(F)F)c(OC3CC3)c2)cn1 (single isomer, unassigned; (+)2d) | 42200 | 
 | 1.2 | 60 | CC(C)(O)c1ccc(C(Cc2cc[n+]([O-])cc2)c2ccc(OC(F)F)c(OC3CC3)c2)cn1 (single isomer, unassigned; (+)) |  | 
60 |  |  | CC(C)(O)c1ccc(C(CC2=CCC(=O)N=C2)c2ccc(OC(F)F)c(OC3CC3)c2)cn1 (single isomer, unassigned; (+)) |  | 
 | 334 | 17900 | CC(C)(O)c1ccc(C(Cc2ccc[n+]([O-])c2)c2ccc(OC(F)F)c(OC3CC3)c2)cn1 (single isomer, unassigned; (-)2d) | 44700 | 
 | 55 | 3520 | CC(C)(O)c1ccc(C(Cc2cc[n+]([O-])cc2)c2ccc(OC(F)F)c(OC3CC3)c2)cn1 (single isomer, unassigned; (-)) |  | 
 | 35 | 640 | CC(C)(O)c1ccc(C(Cc2cc[n+]([O-])cc2)c2ccc(OC(F)F)c(OC(F)F)c2)cn1 (single isomer, unassigned; (-)) | 22700 | 
 | 520 | 9010 | CC(C)(O)c1ccc(C(Cc2cc[n+]([O-])cc2)c2ccc(OC(F)F)c(OC(F)F)c2)cn1 (stereo in doubt; 2a(+)) | 25400 | 
16200 | 4.3 |  | COc1ccc([C@H](Cc2ccncc2)c2ccccc2)cc1OC1CCCC1 [CDP840] |  | 
18000 | 38 |  | O=c1[nH]c2c(O)ccc(CCNCCS(=O)(=O)CCCOCCc3ccccc3)c2s1 [SIBENADET] |  | 
